Compound activity as filed in PubChem.
mIAP act: activators of mouse IAP, primary screen, biochemical, luminescence, uHTS. intestinal alkaline phosphatase [Mus musculus]. muIAP, CDP-Star luminescence, 30 min; active compounds read high; 1 = vehicle-only enzyme signal, 0 = enzyme-free wells. activation factor at 10 µM. actives 0.24% (n = 330,000);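 active = activation factor of at least 2 at 20 µM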
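Assay system: mouse IAP enzyme / Compound: DMSO-dissolved test compounds / Timing: 30 min, room temperature / Measured by: luminescence from enzymatic CDP-Star hydrolysis / Control set: DMSO-only wells, enzyme-free buffer wells as negative control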
bIAP inhibitor: bovine intestinal alkaline phosphatase inhibitors, primary screen, selectivity assay for TNAP inhibitor project, biochemical, bovine IAP, CDP-star luminescence; alkaline phosphatase, intestinal [Bos taurus]; purified bovine IAP, 30 min; inhibition, % at 20 µM; 190,000 tested, under 10 active; AID 1019, 2008;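 active = over 50% inhibition of intestinal alkaline phosphatase at 20 µM in the single-dose screen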
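Assay system – bovine IAP enzyme · Quantity – bovine IAP at 1/65,000,000 final dilution · Detection – CDP-star luminescence signal · Times – 30 min reaction at room temperature · Also added – CDP-star substrate at 30 µM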
bIAP act: bovine intestinal alkaline phosphatase activators, primary screen, biochemical, bovine IAP, CDP-star luminescence; alkaline phosphatase, intestinal [Bos taurus]; purified bovine IAP, 30 min; active compounds read high; fold of DMSO-control signal, blank-subtracted; activation factor at 20 µM; actives 0.17% (n = 200,000);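 active = activation factor of 2 or more at 20 µM, a signal rise over negative controls twice the positive control's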
hIAP block: human IAP inhibitors, primary screen, biochemical, luminescence, uHTS; Intestinal-type alkaline phosphatase (Homo sapiens), P09923; purified IAP, CDP-Star luminescence, 30 min; inhibition, % at 10 µM; actives 0.12% (n = 330,000); AID 2544, 2010;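 active = inhibition reaching a set limit with compound at 10 µM in the primary screen, cut at about 35% in these data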;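 also: plate controls were DMSO wells with enzyme for no effect and no-enzyme buffer wells for full effect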
Target sequence (P09923 whole entry, looked up): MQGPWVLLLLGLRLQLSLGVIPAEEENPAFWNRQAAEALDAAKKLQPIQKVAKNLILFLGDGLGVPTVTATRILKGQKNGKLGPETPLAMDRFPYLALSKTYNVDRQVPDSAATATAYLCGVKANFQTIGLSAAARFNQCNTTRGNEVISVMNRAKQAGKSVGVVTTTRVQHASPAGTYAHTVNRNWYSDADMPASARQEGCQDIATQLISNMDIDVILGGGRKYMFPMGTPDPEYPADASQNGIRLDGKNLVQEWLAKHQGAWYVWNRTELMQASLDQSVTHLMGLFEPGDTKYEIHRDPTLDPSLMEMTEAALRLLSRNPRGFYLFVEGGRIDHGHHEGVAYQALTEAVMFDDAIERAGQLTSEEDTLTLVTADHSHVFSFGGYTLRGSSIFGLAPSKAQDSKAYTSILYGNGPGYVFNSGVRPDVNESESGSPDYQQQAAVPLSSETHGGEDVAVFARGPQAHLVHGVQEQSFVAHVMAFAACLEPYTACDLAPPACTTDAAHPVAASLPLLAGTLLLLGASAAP
hIAP act: human IAP activators, primary screen, biochemical, luminescence, uHTS; Intestinal-type alkaline phosphatase (Homo sapiens), P09923; purified human IAP, CDP-Star luminescence, 30 min; active compounds read high; 1 = vehicle-only enzyme, 0 = enzyme-free background; activation factor at 10 µM; actives 0.16% (n = 330,000);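 active = activation factor of the enzyme at least 2-fold when tested at 20 µM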
mIAP inh: inhibitors of mouse IAP, primary screen, biochemical, luminescence, uHTS; purified mouse IAP, CDP-Star luminescence, 30 min; inhibition, % at 10 µM; actives 0.2% (n = 330,000);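 active = inhibition of at least 40% at 10 µM in the primary screen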;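 also: plate controls were DMSO with enzyme for no effect and no enzyme wells for full effect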
hIAP act confirm: human IAP activators, confirmation, biochemical, luminescence, single concentration, uHTS hits. actives 10% (n = 880). activation (%Activity, negative = activation), % at 8.3 µM. purified IAP, CDP-Star luminescence, 30 min; active compounds read low. shares compounds with hIAP act;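 active = at least twofold enzyme activation in any of six single-dose repeats, which the averaged readout prints as negative percent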
* hit, by the source's call; i = inactive; / = not tested or not shown. Sampled rows, rich in hits. Any-hit rate of the full collection: about 0.79%.

SMILES	mIAP act	bIAP inhibitor	bIAP act	hIAP block	hIAP act	mIAP inh	others
COc1cccc(CC(=O)NC2CCSc3ccccc32)c1 (stereo not drawn)	0.99	/	/	13	0.87	0
COCc1cc(=O)[nH]c(Nc2nc3ccc(C)cc3o2)n1	0.98	-23	1.2	-108	2.1*	2	hIAP act confirm=-22
COc1ccccc1OC(=O)c1cc2ccccc2oc1=O	0.91	/	/	6	0.94	9
CN(C)c1ccc(/C=C2\C(=N)N3N=C(CC(=O)N4CCCCC4)SC3=NC2=O)cc1	0.72	/	/	37*	0.63	28	hIAP act confirm=7
Cc1ccccc1-c1nnc(NC(=O)c2cc3ccccc3oc2=O)s1	/	12	0.9	/	/	/
Cc1ccc(S(=O)(=O)NC(CC(=O)NCC2CCCO2)c2ccco2)cc1 (stereo not drawn)	1.1	2	1	39*	0.61	-15	hIAP act confirm=-3
O=C(CN1C(=O)C(=O)N(Cc2ccco2)C1=O)Nc1ccc(F)c(F)c1F	1.1	/	/	-3	1	-15
CC(C)(C)OC(=O)NCCCC[C@@H](C(=O)NCCCCCCCCCCC(=O)N1CCN(C(=O)OC(C)(C)C)CC1)n1cc(CCO)nn1	1.2	/	/	17	0.83	-22
Cc1ccc(S(=O)(=O)NCC(=O)N/N=C/c2ccccc2O)cc1	0.71	-45	1.4	-118	2.2*	29	hIAP act confirm=-63
NS(=O)(=O)c1cccc(C(=O)NC2CCSc3ccccc32)c1 (stereo not drawn)	1.2	/	/	5	0.95	-21
O=c1c(OC2OC(CO)C(O)C(O)C2O)c(-c2ccc(O)c(O)c2)oc2cc(O)cc(O)c12 (stereo not drawn)	0.86	18	0.8	56*	0.44	14	hIAP act confirm=-43
CC(C)(C)c1cccc(C2(O)C(=O)c3ccccc3C2=O)c1O	0.95	/	/	58*	0.42	5	hIAP act confirm=5
O=C(Cc1csc(-c2ccccc2)n1)Nc1ccc(C(F)(F)F)cc1	0.99	16	0.8	-4	1	1
Cc1ccc2nc(NC(=S)NC(=O)c3ccco3)sc2c1	/	-2	1	/	/	/
Cc1ccc2oc(C(=O)Nc3nonc3C)c(C)c2c1	1	/	/	38*	0.62	-4	hIAP act confirm=-20
NC(=O)C1(NC(=O)[C@@H]2CC3(CC(c4cccc(NC(=O)c5cc([N+](=O)[O-])cc([N+](=O)[O-])c5)c4)=NO3)CN2C(=O)c2ccccc2)CC1 (stereo partly drawn)	0.94	-13	1.1	3	0.97	6
O=C1c2[nH]nc(-c3ccccc3O)c2C(c2cccc(Cl)c2)N1Cc1ccco1 (stereo not drawn)	0.98	-39	1.4	-128	2.3*	2	hIAP act confirm=4
CCOC(=O)/C(=N/Nc1ccccc1)c1csc(Nc2ccccc2)n1	0.83	33	0.7	1	0.99	17
O=C(C1CC1)N1CCc2cc(S(=O)(=O)N3CCN(c4ccccc4)CC3)ccc21	0.98	/	/	-7	1.1	2
COc1cc(/C=C2\SC(=S)N(NC(=O)c3ccc(O)cc3)C2=O)ccc1O	0.66	/	/	44*	0.56	34	hIAP act confirm=2
Cc1cc(C)nc(Nc2n[nH]c(COc3ccc4ccccc4c3)n2)n1	0.87	6	0.9	-103	2*	13	hIAP act confirm=-1
COc1cc(/C=C2/C(=O)NN(c3cccc(Cl)c3)C2=O)cc(OC)c1O	0.77	/	/	50*	0.5	23	hIAP act confirm=9
COc1ccc(N=Cc2sc3ccccc3c2Cl)cc1	0.99	4	1	38*	0.62	1	hIAP act confirm=-34
O=C(N=C1SC2CS(=O)(=O)CC2N1Cc1ccc(F)cc1)C1CC1 (stereo not drawn)	1	/	/	8	0.92	0
O=C(COC(=O)c1ccc[n+]([O-])c1)Nc1ccc(Cl)cc1[N+](=O)[O-]	1	/	/	-7	1.1	0
SMILES	mIAP act	bIAP inhibitor	bIAP act	hIAP block	hIAP act	mIAP inh	others
CC(C)CC(=O)NC(=S)NNC(=O)c1ccc(NC(=O)C2CCCCC2)cc1	1.1	-36	1.4	-126	2.3*	-8	hIAP act confirm=62
CCOCCCNC(=O)C1CCCN1C(=O)NC1CCCCC1 (stereo not drawn)	1.1	1	1	7	0.93	-14
O=C(N/N=C/c1ccccn1)c1cc(C2CC2)[nH]n1	0.79	-59	1.6	-110	2.1*	21	hIAP act confirm=-22
Cc1c(Cl)cccc1NC(=O)C(=O)NNS(=O)(=O)c1ccc(F)cc1	0.8	/	/	-139	2.4*	20	hIAP act confirm=-20
CN1C(=O)/C(=C\c2cc(N=Nc3ccccc3)ccc2O)SC1=S	0.74	27	0.7	38*	0.62	26	hIAP act confirm=3
CCCOC(=O)c1ccc(Oc2c(-c3ccc(OC)cc3O)n[nH]c2C)cc1	0.98	-15	1.2	-80	1.8	2
c1ccc(-n2ncc3c2ncn2nc(-c4ccco4)nc32)cc1	0.7	5	1	52*	0.48	30	hIAP act confirm=0
COc1cc(C[C@@H](C)[C@@H](C)Cc2ccc(O)c(OC)c2)ccc1O	0.89	/	/	6	0.94	11
N#C/C(=C\c1ccc(N2CCCC2)c([N+](=O)[O-])c1)c1nc2ccccc2[nH]1	0.88	21	0.8	35*	0.65	12	hIAP act confirm=-1
Cn1cc(C(=O)C(F)(F)F)c2ccccc21	0.95	-3	1	-24	1.2	5
Cc1ccc(Cl)cc1NC(=O)C(=O)N/N=C/c1ccc2c(c1)OCO2	0.93	/	/	-116	2.2*	7	hIAP act confirm=40
O=C(NNC(=S)NCc1ccco1)c1ccccc1Br	0.84	/	/	-126	2.3*	16	hIAP act confirm=41
CC(=O)CSc1nc2ccccc2s1	1	3	1	0	1	0
Cc1nn(C)c(C)c1CNC(=O)Nc1cccc(Cl)c1	1.2	-4	1	-11	1.1	-23
COc1ccccc1/C=C/C=N/n1c(COc2ccccc2)n[nH]c1=S	0.94	12	0.9	-38	1.4	6
O=C(Nc1cccc(Cl)c1)NC1CC2CCC(C1)N2Cc1ccco1 (stereo not drawn)	1.1	-2	1	-15	1.2	-15
O=C(CC(c1ccccc1)c1ccccc1)Nc1ncn[nH]1	1.4	-231	3.3*	-146	2.5*	-40	hIAP act confirm=-7
O=C1/C(=C\c2ccc(O)c(O)c2)SC(=S)N1Cc1ccccc1	0.67	/	/	55*	0.45	33	hIAP act confirm=-89
